Assay outcomes as filed in PubChem BioAssay.
CYP2C19 inh: blocks human cytochrome P450 2C19. AID 778. P33261. CYP2C19 Supersomes, luciferin-H EGE luminescence, 30 min. 96,000 tested, 21% active. inhibition, % at 5 µM;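 active means CYP2C19 inhibition above a set limit at 5 µM in the primary screen, cut at about 50% in these data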;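 further: plate controls were negative control wells for no effect and 2.5 mM tranylcypromine positive control for full effect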
Cav3 T inh: blocks human Cav3.2 T-type calcium channel. 100,000 tested, 4% active. Cav3.2-expressing cells, Fluo-4 calcium fluorescence FDSS; active compounds read low. AID 449739. O95180. B-score at 10 µM;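 active means single-dose well whose peak fluorescence ratio is a statistical outlier from its plate by either plate-standardised score or position-corrected B-score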
Target sequence (O95180 whole entry, looked up): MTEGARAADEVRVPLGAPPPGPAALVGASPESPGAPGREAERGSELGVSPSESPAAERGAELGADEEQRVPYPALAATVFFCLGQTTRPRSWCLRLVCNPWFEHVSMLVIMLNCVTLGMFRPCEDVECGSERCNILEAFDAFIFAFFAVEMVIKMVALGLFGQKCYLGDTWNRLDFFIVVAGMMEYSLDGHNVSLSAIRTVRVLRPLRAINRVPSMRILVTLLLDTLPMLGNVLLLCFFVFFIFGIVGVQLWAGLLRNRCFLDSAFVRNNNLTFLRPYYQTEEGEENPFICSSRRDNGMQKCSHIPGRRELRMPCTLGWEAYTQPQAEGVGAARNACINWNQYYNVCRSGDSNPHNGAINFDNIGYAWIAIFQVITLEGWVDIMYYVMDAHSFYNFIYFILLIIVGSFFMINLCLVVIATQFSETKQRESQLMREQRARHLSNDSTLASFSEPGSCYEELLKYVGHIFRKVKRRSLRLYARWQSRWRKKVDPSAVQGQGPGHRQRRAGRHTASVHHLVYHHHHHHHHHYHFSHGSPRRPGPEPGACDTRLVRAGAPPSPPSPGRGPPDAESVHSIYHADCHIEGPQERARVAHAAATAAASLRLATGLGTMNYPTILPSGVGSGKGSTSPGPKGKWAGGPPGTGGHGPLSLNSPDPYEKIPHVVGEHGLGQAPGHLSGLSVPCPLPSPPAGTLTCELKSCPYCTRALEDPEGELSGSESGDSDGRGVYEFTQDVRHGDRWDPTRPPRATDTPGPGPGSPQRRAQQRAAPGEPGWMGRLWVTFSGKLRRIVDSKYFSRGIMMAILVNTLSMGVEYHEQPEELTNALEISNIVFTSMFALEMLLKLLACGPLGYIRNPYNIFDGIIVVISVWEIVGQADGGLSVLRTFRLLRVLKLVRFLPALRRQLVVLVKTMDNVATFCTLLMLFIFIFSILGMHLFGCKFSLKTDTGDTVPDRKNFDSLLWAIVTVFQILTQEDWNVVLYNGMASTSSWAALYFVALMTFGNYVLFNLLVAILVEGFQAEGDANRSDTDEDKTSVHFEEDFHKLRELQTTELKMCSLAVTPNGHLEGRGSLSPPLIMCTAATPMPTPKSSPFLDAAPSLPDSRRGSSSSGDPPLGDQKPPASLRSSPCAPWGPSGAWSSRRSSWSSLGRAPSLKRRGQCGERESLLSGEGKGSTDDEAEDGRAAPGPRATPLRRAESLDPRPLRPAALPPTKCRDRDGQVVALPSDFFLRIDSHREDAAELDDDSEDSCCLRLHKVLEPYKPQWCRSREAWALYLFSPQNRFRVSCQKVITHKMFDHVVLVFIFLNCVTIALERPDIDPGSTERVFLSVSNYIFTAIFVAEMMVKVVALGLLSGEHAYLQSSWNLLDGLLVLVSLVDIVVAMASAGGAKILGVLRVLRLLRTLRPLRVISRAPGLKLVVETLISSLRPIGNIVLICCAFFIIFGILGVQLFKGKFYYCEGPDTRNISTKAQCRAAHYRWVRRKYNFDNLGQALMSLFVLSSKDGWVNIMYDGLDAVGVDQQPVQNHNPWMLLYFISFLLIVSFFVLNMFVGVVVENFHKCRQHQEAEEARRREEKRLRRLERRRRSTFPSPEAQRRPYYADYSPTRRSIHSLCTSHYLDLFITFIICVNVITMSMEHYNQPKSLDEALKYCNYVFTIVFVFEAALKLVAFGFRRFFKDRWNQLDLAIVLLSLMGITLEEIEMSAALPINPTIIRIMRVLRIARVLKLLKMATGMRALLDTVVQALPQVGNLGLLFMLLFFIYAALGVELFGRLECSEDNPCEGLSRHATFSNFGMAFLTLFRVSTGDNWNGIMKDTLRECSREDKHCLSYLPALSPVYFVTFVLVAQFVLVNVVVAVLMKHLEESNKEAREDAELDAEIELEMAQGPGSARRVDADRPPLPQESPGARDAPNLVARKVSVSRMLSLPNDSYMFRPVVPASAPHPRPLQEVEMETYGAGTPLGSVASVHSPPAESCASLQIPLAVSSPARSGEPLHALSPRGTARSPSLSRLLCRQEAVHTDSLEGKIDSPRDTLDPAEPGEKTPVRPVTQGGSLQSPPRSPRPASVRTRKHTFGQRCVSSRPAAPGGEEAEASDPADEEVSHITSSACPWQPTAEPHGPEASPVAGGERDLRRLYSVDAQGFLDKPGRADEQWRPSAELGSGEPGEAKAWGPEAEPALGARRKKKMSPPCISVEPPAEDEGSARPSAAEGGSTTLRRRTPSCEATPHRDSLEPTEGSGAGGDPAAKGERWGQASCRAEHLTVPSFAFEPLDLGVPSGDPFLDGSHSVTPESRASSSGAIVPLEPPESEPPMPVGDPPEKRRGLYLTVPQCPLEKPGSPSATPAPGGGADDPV
CYP2C9 inh: inhibitors of human CYP2C9. P11712. CYP2C9 Supersomes, luciferin-H conversion, luminescence. inhibition, % at 5 µM. 96,000 tested, 20% active;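 active means blocking of liver enzyme CYP2C9 beyond about 50% at 5 µM, limit read from the data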
CYP2C19 activ: activators of human cytochrome P450 2C19; P33261; recombinant CYP2C19, luciferin-H EGE luminescence; active compounds read high; 0 = fully inhibited enzyme, 1 = untreated enzyme; activation factor at 5 µM; 96,000 tested, under 10 active; AID 1025;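 active means activation factor of at least 2 at 5 µM in the primary screen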;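 further: 0 = wells with 2.5 mM tranylcypromine and 1 = vehicle-only wells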
Rev-RRE block: inhibitors of HIV-1 Rev-RRE RNA interaction. Rev peptide-RRE RNA binding, FRET. P05866. AID 704. inhibition, % at 8 µM. 97,000 tested, 0.79% active;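 active means inhibition above the screen-wide mean plus 3 SD, cut at about 35% in these data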;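 further: 0% = median DMSO wells and 100% = median Neomycin B control wells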
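Material: labelled RRE RNA duplex and labelled Rev peptide / Buffer or medium: HEPES pH 7.5 salt buffer with EDTA / Compound dosing: single point, 8 µM final nominal compound concentration / Benchmarks: DMSO low control, neomycin B high control / Timing: 5 min preincubation and 15 min binding, 25 °C / Technique: FRET fluorescence readout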
CYP2C9 activ: increases human cytochrome P450 2C9 activity; recombinant CYP2C9, luciferin-H conversion, luminescence; active compounds read high; factor 1 = untreated enzyme, 0 = blocked; activation factor at 5 µM; 96,000 tested, 1.4% active; AID 1024;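 active means activation factor of 2 or more for CYP2C9 at a 5 µM dose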;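 further: 0 = sulfaphenazole-blocked wells and 1 = vehicle-only wells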
Active calls of the source: *; x = not tested or not shown; [ ] = another dose, or the depositor's remark. Hits are enriched below; roughly 27% of the tested compounds scored in any of these assays.

SMILES	CYP2C19 inh	Cav3 T inh	CYP2C9 inh	CYP2C19 activ	Rev-RRE block	CYP2C9 activ
Cc1ccc2c(CN3CCN(CCO)CC3)cc(=O)oc2c1	-1	-0.57	-16	1	-1	1.2
CC1CCC(C(C)C)C2=C1C(C#N)(C#N)C(C#N)(C#N)C(c1ccccc1)N2 (stereo unspecified)	48	1.9	70*	0.5	23	0.3
COc1ccc(Cc2c(O)nc(SC)n(C(C)=O)c2=O)cc1	53*	-0.35	45	0.5	7	0.5
Cc1cccc(C(=O)CC(=O)c2cc(Cl)ccc2O)c1	32	-2.1	79*	0.7	15	0.2
O=C(O)CCC(=O)c1ccc2c(c1)OCCO2	-15	2.3	-7	1.2	6	1.1
CSc1ccccc1C(=O)Nc1cccc(C(C)O)c1 (stereo unspecified)	0	-2.8	-12	1	3	1.1
NC(=S)c1cc2ccc(O)cc2oc1=O	29	x	13	0.7	22	0.9
CC(Nc1ccc(Cl)cc1)c1cc(Cl)ccc1O (stereo unspecified)	x	-3	x	x	6	x
Oc1ccc(C2=Nn3c(nnc3-c3ccco3)SC2)cc1O	29	x	11	0.7	2	0.9
O=C(Nc1ccc2c(c1)OCO2)[C@@H]1[C@@H]2C(=O)N(C3CCCCC3)C(=O)[C@@H]2C2c3ccccc3C=CN21 (stereo partly specified)	-8	x	8	1.1	12	0.9
O=C(OCC#CCSc1nnc(-c2ccncc2)o1)c1cccs1	79*	-4.3*	78*	0.2	-8	0.2
Cc1ccccc1C(=O)c1ccc2c(c1)n(C)c(=O)n2C	76*	0.86	74*	0.2	15	0.3
Cn1c(Cl)cnc1C1CC(=O)c2cc(Cl)ccc2O1 (stereo unspecified)	81*	0.049	46	0.2	4	0.5
Cc1nc2ncnn2c(C)c1Cc1ccc(Cl)cc1	95*	1.6	73*	0	6	0.3
CCCCSc1nnc2c(n1)OC(C(=O)c1ccccc1)Nc1ccccc1-2 (stereo unspecified)	49	x	87*	0.5	13	0.1
COc1cc(C2C(C#N)=C(N)OC3=C2C(=O)CCC3)c([N+](=O)[O-])cc1OC (stereo unspecified)	-12	-3.6	0	1.1	48*	1
N#C/C(=C\c1c(N2CCOCC2)nc2ccccn2c1=O)S(=O)(=O)c1ccccc1	15	2.3	32	0.8	14	0.7
COc1ccc(NC(=O)c2ccc(C(=O)c3cc(OC)ccc3OC)cc2)cc1	0	0.74	11	1	0	0.9
O=C(NC(=S)NCCN1CCOCC1)c1cccc(Cl)c1	41	1.1	21	0.6	4	0.8
O=C1c2ccccc2C(=O)N1CCCCSc1nnnn1-c1ccccc1	48	-2.8	51*	0.5	4	0.5
COc1ccc(-c2nnc(-c3cc4c(ccc5ccccc54)oc3=O)o2)cc1	68*	-0.2	56*	0.3	6	0.4
Cc1cc(-c2ccccc2)nc(N2CCC(C(=O)NC(C)C)CC2)n1	32	0.85	20	0.7	7	0.8
Nc1[nH]nc2nc(N3CCOCC3)nc(-c3ccccc3)c12	4	0.85	2	1	9	1
Cc1ccc(C)c(Cn2c(CN(C)Cc3ccccc3)nc3c2c(=O)n(C)c(=O)n3C)c1	66*	-5.2	92*	0.3	8	0.1
O=C(NC1CCS(=O)(=O)C1)Oc1ccc(Cl)cc1 (stereo unspecified)	-9	-0.88	-10	1.1	5	1.1
SMILES	CYP2C19 inh	Cav3 T inh	CYP2C9 inh	CYP2C19 activ	Rev-RRE block	CYP2C9 activ
Cc1ccc(NC(=O)NC(=O)N(c2ccccc2)S(C)(=O)=O)cc1	10	0.37	-4	0.9	12	1
OCCn1c(-c2ccc3c(c2)OCO3)csc1=Nc1ccccc1	96*	-5.4*	87*	0	10	0.1
CCOC(=O)C1CCN(S(=O)(=O)Cc2ccccc2)CC1	45	-0.82	69*	0.6	0	0.3
O=C(NC1(C(F)(F)F)C(=O)Nc2c1c(=O)[nH]c(=O)n2-c1ccc(F)cc1)c1cccnc1 (stereo unspecified)	-12	0.38	-4	1.1	8	1
O=C(Oc1ccccc1)c1ccc2nsnc2c1	x	-1.7	x	x	6	x
O=C1S/C(=C\c2ccc(N3CCOCC3)o2)C(=O)N1Cc1ccc(F)cc1	-2	-2.1	-14	1	117*[fluorescence artefact?]	1.1
COC(=O)c1ccccc1NC(=O)Cn1cc(Br)cn1	60*	0.61	0	0.4	-4	1
COc1ccc(OCc2nnc3n2N=C(c2ccc(OC)cc2)CS3)cc1	88*	-7.6*	90*	0.1	6	0.1
O=C1Nc2ccccc2C(O)(C(=O)NCc2ccco2)N1c1ccc(Cl)c(Cl)c1 (stereo unspecified)	17	x	22	0.8	2	0.8
Cc1ccc(NC(=O)CSc2nnc(-c3ccccc3C)o2)cc1C	-2	-0.63	10	1	11	0.9
O=C(CSc1nc2ccncc2[nH]1)Nc1ccccc1C(F)(F)F	60*	-0.89	48	0.4	x	0.5
NC(=O)[C@H]1CC2(CC(c3cccc(NC(=O)[C@H]4CCC(=O)N4)c3)=NO2)CN1C(=O)CC(c1ccccc1)c1ccccc1 (stereo partly specified)	x	0.91	x	x	x	x
O=C(Nc1nnc(-c2ccccc2F)s1)C1CCCO1 (stereo unspecified)	x	0.91	x	x	0	x
Cc1cc(NC(=O)CCC2CCCCC2)no1	x	-0.56	x	x	-4	x
CCN(C(=O)COc1cc(=O)n(C)c2ccccc12)c1cccc(Cl)c1	69*	-0.0089	-57	0.3	3	1.6
CCOC(=O)C(C(=O)OCC)[C@@H]1CS(=O)(=O)C[C@H]1C(C(=O)OCC)C(=O)OCC	44	-0.24	8	0.6	x	0.9
COc1ccc(-c2nc(CC(=O)O)cs2)cc1	-15	-0.024	-4	1.1	5	1
Cc1cccc(Nc2nc(-c3ccccn3)cs2)n1	58*	-3.6*	52*	0.4	2	0.5
O=C(C1=C[C@@H](C2CCCCC2)C[C@@H](OCCCCO)O1)N1CCOCC1	x	1.9	x	x	x	x
Cc1cc(C(=O)N/N=C/c2cccc([N+](=O)[O-])c2)c(C)o1	8	-0.55	10	0.9	-3	0.9
